The source of these data is the array DNA melting data of Ke et al. (doi:10.1101/2024.01.08.574731).

Data set [1] can be described thus: melting temperature; fluorescence melt of hairpins on a sequencing array, two-state fit, raised by 9.35 °C to match UV melts. The conditions noted are these: sodium 0.088 M. The procedure, abridged:
(§1)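 Library hairpins on a sequenced MiSeq flow cell carried annealed Cy3 and quencher oligos, and their Cy3 fluorescence was imaged in 50 mM Na-HEPES pH 8.0 with 25 mM NaCl, in 2.5 °C steps up to 60 °C. Signals were normalised to Cy3 before quenching and to control constructs. Melting temperature and folding enthalpy were obtained from bootstrapped two-state fits, combined by inverse-variance weighting across four replicates, and the fitted temperatures were then raised by 9.35 °C to match UV melts.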

Data set [2] can be described thus: folding enthalpy; higher = less favourable; fluorescence melt of hairpins on a sequencing array, two-state fit. Particulars: sodium 0.088 M. The procedure, abridged: as §1

On to GATCTTACTGAAGATC ((((((....)))))), for which, in data set [1], the Tm came to 42.2 °C. Also, the folding enthalpy in data set [2] was -26.9 kcal/mol.

Consider GATCTTAGACAAGATC ((((((....)))))), for which, in data set [1], the Tm came to 37.3 °C. Further, in data set [2], the folding enthalpy was -30.2 kcal/mol.

Consider GATCTTAGGAAAGATC ((((((....)))))), for which the Tm in data set [1] was 38.6 °C. Moreover, the folding enthalpy in data set [2] is -26.5 kcal/mol.

As for GATCTTAGGAAGATC ((((((...)))))), the Tm in data set [1] is 43.3 °C. The folding enthalpy in data set [2] is -30.5 kcal/mol.

For the sequence GATCTTAGTAAGATC ((((((...)))))), the Tm in data set [1] stood at 42.5 °C. In addition, the folding enthalpy in data set [2] was -27.6 kcal/mol.

With GATCTTATAAAGATC ((((((...)))))), the Tm in data set [1] worked out at 44 °C. The folding enthalpy in data set [2] is -29.4 kcal/mol.

For the sequence GATCTTATAGAAGATC ((((((....)))))), the Tm in data set [1] came out at 39.5 °C. In addition, the folding enthalpy in data set [2] is -30 kcal/mol.

For the sequence GATCTTATTAAAGATC ((((((....)))))), in data set [1], the Tm came to 42.8 °C. Further, in data set [2], the folding enthalpy was -30.7 kcal/mol.

With GATCTTATTAAGATC ((((((...)))))), the Tm in data set [1] was 45 °C. For the same sequence, the folding enthalpy in data set [2] was -34 kcal/mol.

As to GATCTTCAGAAAGATC ((((((....)))))), in data set [1], the Tm came to 41.7 °C. In addition, in data set [2], the folding enthalpy was -29.7 kcal/mol.

For GATCTTCAGCAAGATC ((((((....)))))), the Tm in data set [1] amounted to 38.9 °C. In addition, the folding enthalpy in data set [2] is -24.6 kcal/mol.

GATCTTCAGTAAGATC ((((((....)))))): the Tm in data set [1] was determined as 40.7 °C. Also, the folding enthalpy in data set [2] is -30.6 kcal/mol.

Regarding GATCTTCATTAAGATC ((((((....)))))), the Tm in data set [1] turned out to be 41.5 °C. In addition, the folding enthalpy in data set [2] is -35.4 kcal/mol.

For GATCTTCCAAAAGATC ((((((....)))))), the Tm in data set [1] was found to be 41.7 °C. Further, the folding enthalpy in data set [2] is -32 kcal/mol.

GATCTTCCTAAAGATC ((((((....)))))): in data set [1], the Tm is 43.7 °C. Further, the folding enthalpy in data set [2] was -31.7 kcal/mol.

Take GATCTTCCTGAAGATC ((((((....)))))): in data set [1], the Tm was determined as 51.2 °C. The folding enthalpy in data set [2] is -39.8 kcal/mol.

With GATCTTCCTTAAGATC ((((((....)))))), the Tm in data set [1] worked out at 42.1 °C. In addition, the folding enthalpy in data set [2] was -27.8 kcal/mol.

Turning to GATCTTCGACAAGATC ((((((....)))))), the Tm in data set [1] was 38.6 °C. For the same sequence, the folding enthalpy in data set [2] is -26.7 kcal/mol.

GATCTTCGAGAAGATC ((((((....)))))): in data set [1], the Tm was determined as 50.8 °C. Besides, in data set [2], the folding enthalpy is -42 kcal/mol.

For the sequence GATCTTCGATAAGATC ((((((....)))))), in data set [1], the Tm turned out to be 40.2 °C. For the same sequence, in data set [2], the folding enthalpy is -24.7 kcal/mol.

Regarding GATCTTCGCCAAGATC ((((((....)))))), the Tm in data set [1] came to 42 °C. In data set [2], the folding enthalpy is -33.7 kcal/mol.

With GATCTTCGGGAAGATC ((((((....)))))), the Tm in data set [1] stood at 49.5 °C. In addition, the folding enthalpy in data set [2] was -36.2 kcal/mol.

Regarding GATCTTCGGTAAGATC ((((((....)))))), the Tm in data set [1] was found to be 41.3 °C. Also, the folding enthalpy in data set [2] was -34 kcal/mol.

Regarding GATCTTCTCAAAGATC ((((((....)))))), in data set [1], the Tm worked out at 45.2 °C. For the same sequence, the folding enthalpy in data set [2] is -33.4 kcal/mol.

On to GATCTTCTCCAAGATC ((((((....)))))), for which, in data set [1], the Tm came to 41.1 °C. Further, in data set [2], the folding enthalpy was -29.8 kcal/mol.

Regarding GATCTTCTCGAAGATC ((((((....)))))), the Tm in data set [1] came out at 51.8 °C. Besides, the folding enthalpy in data set [2] is -39 kcal/mol.

GATCTTCTTCAAGATC ((((((....)))))): the Tm in data set [1] turned out to be 43.5 °C. Moreover, the folding enthalpy in data set [2] is -27.7 kcal/mol.

For GATCTTCTTGAAGATC ((((((....)))))), in data set [1], the Tm worked out at 54 °C. Besides, the folding enthalpy in data set [2] was -48 kcal/mol.

Turning to GATCTTGACAAGATC ((((((...)))))), the Tm in data set [1] worked out at 46.1 °C. For the same sequence, in data set [2], the folding enthalpy was -38.6 kcal/mol.

In the case of GATCTTGACCAAGATC ((((((....)))))), the Tm in data set [1] is 49.3 °C. Further, the folding enthalpy in data set [2] was -38.3 kcal/mol.

As to GATCTTGACTAAGATC ((((((....)))))), the Tm in data set [1] came to 49 °C. Also, in data set [2], the folding enthalpy was -44 kcal/mol.

Consider GATCTTGAGCAAGATC ((((((....)))))), for which, in data set [1], the Tm is 44.4 °C. Moreover, the folding enthalpy in data set [2] is -33.5 kcal/mol.

GATCTTGCCGAAGATC ((((((....)))))): the Tm in data set [1] is 46.1 °C. Also, the folding enthalpy in data set [2] was -28.1 kcal/mol.

GATCTTGCGAAGATC ((((((...)))))): the Tm in data set [1] was found to be 42.8 °C. Also, the folding enthalpy in data set [2] is -23.7 kcal/mol.

In the case of GATCTTGGAAACAAGATC (((((((....))))))), in data set [1], the Tm was 55.9 °C. In addition, the folding enthalpy in data set [2] is -42.3 kcal/mol.

For GATCTTGGTGAAGATC ((((((....)))))), the Tm in data set [1] was 45.4 °C. For the same sequence, in data set [2], the folding enthalpy is -27.2 kcal/mol.

Take GATCTTGTCGAAGATC ((((((....)))))): the Tm in data set [1] was 46.4 °C. Also, the folding enthalpy in data set [2] was -27.4 kcal/mol.
